For test [1], the system named is Streptococcus mutans. Nature of the test: Antibacterial activity against Streptococcus mutans ATCC 27351 assessed as growth inhibition at 40 ug/ml following preincubation of compound with supernatant of Porphyromonas gingivalis ATCC 33277. The class given is functional, organism-based. The method, boiled down:
(§1)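 Stationary-phase P. gingivalis or A. actinomycetemcomitans cultures were spun 10 min at 10,000 × g and the supernatant filter-sterilised (0.2 μm). Peptide was preincubated with 20% (final) filtrate for varying times. It was then added to S. mutans (overnight culture diluted 1:10 in BHI, bath-sonicated 1 min), grown at 37°C in 5% CO2, and read at OD650. % inhibition: no-peptide = 0%, fresh-medium-preincubated peptide = 100%. Mean ± SD, three independent experiments.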

Test [2] has as its system Streptococcus mutans. Nature of the test: Antibacterial activity against Streptococcus mutans ATCC 27351 assessed as growth inhibition at 40 ug/ml following preincubation of compound with supernatant of Aggregatibacter actinomycetemcommitans ATCC 29523. In kind it is functional, organism-based. The gist of the method:
as §1

The subject of test [3] is Streptococcus mutans. Nature of the test: Antibacterial activity against Streptococcus mutans assessed as growth inhibition at 40 ug/ml following preincubation of compound with supernatant of Porphyromonas gingivalis ATCC 33277.
For test [4], the system named is Streptococcus mutans. The test is described as follows: Antibacterial activity against Streptococcus mutans assessed as growth inhibition at 40 ug/ml following preincubation of compound with supernatant of Aggregatibacter actinomycetemcommitans ATCC 29523.
Test [5] relates to Porphyromonas gingivalis. Nature of the test: Antibacterial activity against Porphyromonas gingivalis ATCC 33277. In kind it is functional, organism-based. The method, boiled down:
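Increasing amounts of peptide were added to a growing anaerobic P. gingivalis culture. Percent growth inhibition was calculated relative to untreated cells (0%). Means ± SD of three independent experiments.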

Test [6] relates to Streptococcus mutans. The test is described as follows: Antibacterial activity against Streptococcus mutans ATCC 27351 assessed as growth inhibition at 5 ug/ml following preincubation of compound with supernatant of Porphyromonas gingivalis ATCC 33277. In kind it is functional, organism-based. The gist of the method:
as §1

Test [7] concerns Streptococcus mutans. Nature of the test: Antibacterial activity against Streptococcus mutans ATCC 27351 assessed as growth inhibition at 5 ug/ml following preincubation of compound with supernatant of Aggregatibacter actinomycetemcommitans ATCC 29523. In kind it is functional, organism-based. The method, boiled down:
as §1

Test [8] relates to Porphyromonas gingivalis. Nature of the test: Binding affinity to membranes of Porphyromonas gingivalis KDP136 using Alexa Fluor-labeled compound at 0.8 mg/ml by fluorimetric assay.
For test [9], the system named is Streptococcus mutans. Nature of the test: Antibacterial activity against Streptococcus mutans assessed as growth inhibition at 5 ug/ml following preincubation of compound with supernatant of Porphyromonas gingivalis ATCC 33277.
Test [10] relates to Streptococcus mutans. Nature of the test: Antibacterial activity against Streptococcus mutans assessed as growth inhibition at 5 ug/ml following preincubation of compound with supernatant of Aggregatibacter actinomycetemcommitans ATCC 29523.
Test [11] has as its system Porphyromonas gingivalis. Nature of the test: Antibacterial activity against protease deficient Porphyromonas gingivalis KDP136. In kind it is functional.
For test [12], the system named is Escherichia coli. The test is described as follows: Antibacterial activity against Escherichia coli ATCC 25922 assessed as growth inhibition at 100 ug/ml following preincubation of compound with supernatant of Porphyromonas gingivalis ATCC 33277. The class given is functional, organism-based. The gist of the method: (§2)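 Peptide preincubated with filter-sterilized stationary-phase culture supernatant (20% final) for set times, then 10 µl added to 190 µl E. coli overnight culture (diluted 1:5,000 in BHI, sonicated 1 min); peptide 100 μg/ml final on cells; aerobic growth; OD650 read; % inhibition relative to no-peptide (0%) and medium-preincubated peptide (100%); three independent experiments in triplicate, mean ± SD.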

Test [13] concerns Streptococcus mutans. The test is described as follows: Antibacterial activity against Streptococcus mutans ATCC 27351 assessed as growth inhibition at 100 ug/ml following preincubation of compound with supernatant of Porphyromonas gingivalis ATCC 33277. In kind it is functional, organism-based. The gist of the method:
(§3)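 Peptide at 100 μg/ml incubated with filter-sterilized stationary-phase culture supernatant (20% final) for set times; 10 µl added to 190 µl S. mutans overnight culture diluted 1:10 in BHI and sonicated 1 min; grown at 37°C, 5% CO2; OD650 read; % inhibition relative to no-peptide (0%) and medium-preincubated peptide (100%); three experiments in triplicate, mean ± SD.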

For test [14], the system named is Streptococcus mutans. Nature of the test: Antibacterial activity against Streptococcus mutans ATCC 27351 assessed as growth inhibition at 100 ug/ml following preincubation of compound with supernatant of Aggregatibacter actinomycetemcommitans ATCC 29523. In kind it is functional, organism-based. The gist of the method:
as §3

Test [15] deals with Escherichia coli. The test is described as follows: Antibacterial activity against Escherichia coli ATCC 25922 assessed as growth inhibition at 100 ug/ml following preincubation of compound with supernatant of Aggregatibacter actinomycetemcommitans ATCC 29523. In kind it is functional, organism-based. The gist of the method: as §2

In ChEMBL document CHEMBL1255243, “Resistance of Porphyromonas gingivalis ATCC 33277 to direct killing by antimicrobial peptides is protease independent” (2008) one finds Activity and MIC data, which are given here for three compounds.

Activity calls are given as the source filed them. No cut-off for these calls is given here.

With H-KRLFKKLLFSLRKY-NH2, the outcome in the test with Streptococcus mutans [1] and in the test on Streptococcus mutans [3] was inactive. Moreover, the result with Streptococcus mutans [2] and with Streptococcus mutans [4] was Active.

As to H-ALWKTLLKKVLKAAA-NH2, the outcome in the test with Porphyromonas gingivalis [5], in the test on Streptococcus mutans [6], in the test on Porphyromonas gingivalis [8] and with Streptococcus mutans [9] was inactive. Also, the outcome in the test on Streptococcus mutans [7] and in the test with Streptococcus mutans [10] was Active.

The term MIC denotes the lowest concentration that inhibits growth of the organism. High values mean a less susceptible organism, low ones a more susceptible organism. Take `CC[C@H](C)[C@H](NC(=O)[C@H](CCCCN)NC(=O)[C@H](CCC(=O)O)NC(=O)[C@H](CCCCN)NC(=O)[C@H](CO)NC(=O)[C@H](CCCCN)NC(=O)[C@H](CCCNC(=N)N)NC(=O)[C@H](Cc1ccccc1)NC(=O)[C@H](Cc1ccccc1)NC(=O)[C@H](CC(=O)O)NC(=O)CNC(=O)[C@H](CC(C)C)NC(=O)[C@@H](N)CC(C)C)C(=O)NCC(=O)N[C@@H](CCCCN)C(=O)N[C@@H](CCC(=O)O)C(=O)N[C@@H](Cc1ccccc1)C(=O)N[C@@H](CCCCN)C(=O)N[C@@H](CCCNC(=N)N)C(=O)N[C@H](C(=O)N[C@H](C(=O)N[C@@H](CCC(N)=O)C(=O)N[C@@H](CCCNC(=N)N)C(=O)N[C@H](C(=O)N[C@@H](CCCCN)C(=O)N[C@@H](CC(=O)O)C(=O)N[C@@H](Cc1ccccc1)C(=O)N[C@@H](CC(C)C)C(=O)N[C@@H](CCCNC(=N)N)C(=O)N[C@@H](CC(N)=O)C(=O)N[C@@H](CC(C)C)C(=O)N[C@H](C(=O)N1CCC[C@H]1C(=O)N[C@@H](CCCNC(=N)N)C(=O)N[C@H](C(=O)N[C@@H](CCC(=O)O)C(=O)N[C@@H](CO)C(=O)O)[C@@H](C)O)C(C)C)[C@@H](C)CC)C(C)C)[C@@H](C)CC` [CATHELICIDIN]: the MIC against Porphyromonas gingivalis [11] was more than 200 µg/mL. The result in the test with Escherichia coli [12] and with Streptococcus mutans [13] was inactive. The outcome in the test with Streptococcus mutans [14] and in the test on Escherichia coli [15] was Active.
